Laboratory results: publication PMC4465239 (Journal of autoimmunity, 2013)
Read-outs that look alike come from different tables or passages of the source. Where no end group is shown, it is not given here. fluorescein = fluorescein label at the C-terminus

B1: IL-2: recombinant mouse IL-2 (protein, UniProt P04351 21-169, looked up)
Interleukin-2: APTSSSTSSSTAEAQQQQQQQQQQQQHLEQLLMDLQELLSRMENYRNLKLPRMLTFKFYLPKQATELKDLQCLEDELGPLRHVLDLTQSKSFQLEDAENFISNIRVTVVKLKGSDNTFECQFDDESATVVDFLRRWIAFCQSIISTSPQ

Legend:
[1] = test system: I-A^g7; experiment: Half life of peptide:MHC interaction; assay type: binding, mouse; conditions: HPSEC, 37°C
Procedure, shortened: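 I-Ag7 monomer (1 µM) was loaded with 10 µM C-terminally fluoresceinated peptide for 24–72h at 37°C in 100mM citrate phosphate pH 5, 0.2% NP-40, 0.02% azide, 10mM EDTA and protease inhibitors. Free peptide was removed on a BSA-blocked G-50 spin column, and 2mM unlabelled competitor peptide was added. Samples dissociated at 37°C, were resolved by size-exclusion HPLC with fluorescence detection, and t½ = ln2/decay slope.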

[2] = test system: BDC-2.5 T cells; experiment: Proliferation of anergized cells with or without exogenous IL-2; assay type: cell-based, mouse; conditions: for proliferation on mimotope rechallenge with IL-2: with 3.5ng/well recombinant IL-2, mimotope+IL-2 vs. variant+IL-2 p=0.001; for proliferation on mimotope rechallenge without IL-2: without exogenous IL-2, mimotope vs. variant p=0.05
Procedure, shortened: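 Anergy was induced as follows: 14 d with 1µM mimotope, then 14 d with 1µM mimotope or 10µM variant plus irradiated APC. Cells were rechallenged with irradiated syngeneic splenocytes and graded mimotope, with or without 3.5ng/well recombinant mouse IL-2, for 48h at 37°C. [3H]thymidine (0.4µCi/well) was added for a further 18h. Stimulation index = stimulated CPM/unstimulated CPM. One-way ANOVA with Bonferroni post test.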

[3] = test system: BDC-2.5 T cells; assay type: cell-based, mouse
Procedure, shortened: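 BDC-2.5 splenocytes were primed 14 d with 1µM mimotope, Ficoll-purified, then restimulated 14 d with irradiated (3000 rad) syngeneic splenocytes plus 1µM mimotope or 10µM variant. They were then challenged with graded mimotope and irradiated splenocytes at 37°C. After 48h, 0.4µCi/well [3H]thymidine was added and incorporation counted 18h later. Four independent experiments in duplicate; mean ± SEM; Student's t test.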

[4] = biological target: I-A^g7 monomer (class II MHC of the NOD mouse) (mouse (NOD)); experiment: SEC

Molecule | stability of complex with I-A^g7 [1] | proliferation on mimotope rechallenge with IL-2 [2] | proliferation on mimotope rechallenge without IL-2 [2] | half life of the peptide:MHC complex [4] [h] | also measured
AHHPIWARMDA [mimotope, reference compound] | extremely stable complex | maintained a normal dose response to agonist stimulation | typical proliferation profile | – | background proliferation with IL-2, no peptide rechallenge ([2]; cells not stimulated with peptide, plus 3.5ng/well recombinant IL-2): increased background proliferation
AHYPIPADMDV [YPDV] | much less stable complex | did not exhibit proliferation above background | little proliferation above background | – | induction of anergy [3]: sufficient to induce an anergic phenotype; induction of anergy ([3]; listed as MHC variant peptide): can induce anergy in BDC-2.5 T cells
AHHPIWARMDA-fluorescein [BDC-2.5 mimotope peptide …] | – | – | – | > 36 | –
B1 | – | – | – | – | rescue of proliferation of anergized T cells by IL-2 ([2]; exogenous recombinant IL-2, 3.5ng/well): does not rescue proliferation of anergized T cells
AHYPIPADMDV-fluorescein [YPDV MHC variant peptide …] | – | – | – | 4 | –
